ChEMBL document CHEMBL2346564, “Synthesis and biological evaluation of nitric oxide releasing derivatives of 6-amino-3-n-butylphthalide as potential antiplatelet agents” (Bioorg Med Chem Lett, 2013)
≈ marks a conversion by molar mass, not a printed value.

What was measured:
[1] = Antiplatelet activity in rabbit platelet rich plasma assessed as inhibition of ADP-induced platelet aggregation at 0.1 mM incubated for 5 mins prior to ADP challenge measured after 5 mins by Born's turbidimetric method relative to control; format: functional; conditions: Oryctolagus cuniculus
Method in brief: (§1)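 Rabbit platelet-rich plasma, adjusted with platelet-poor plasma (centrifuged 3000 rpm, 10 min, room temperature) to 400–450 × 10⁹ platelets/L and used within 3 h of blood collection. PRP pre-incubated with vehicle or compound (0.1 mM) for 5 min at 37 °C, then ADP 10 μM added. Maximum aggregation rate recorded over 5 min by Born turbidimetry. Inhibition (%) = 100% − MAR(compound)/MAR(vehicle). Mean ± SD, n = 6.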

[2] = Induction of nitric oxide release in phosphate buffer assessed as nitrite level at 0.1 mM measured every 15 mins for 120 mins followed by every 30 mins for 180 mins by Griess assay; format: physicochemical; conditions: 100 µM
Method in brief: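 Compound at 0.1 mM in phosphate buffer solution, kept at room temperature for 15–300 min. Sampled every 15 min up to 120 min, then every 30 min. Samples mixed with sulfanilamide and N-(1-naphthyl)ethylenediamine dihydrochloride and held 5–10 min at room temperature in the dark. Absorbance read at 540 nm and converted to nitrite (μmol/L) with a nitrite standard curve. Intra-group variation under 10%.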

[3] = Antiplatelet activity in rabbit platelet rich plasma assessed as inhibition of ADP-induced platelet aggregation at 0.1 mM incubated for 5 mins prior to ADP challenge measured after 5 mins by Born's turbidimetric method in presence of hemoglobin relative to control; format: functional; conditions: Oryctolagus cuniculus; method in brief: as §1
Platelet [4] = assay: Ratio of compound activity to 6-amino 3-n-butylphthalide activity for inhibition of ADP-induced platelet aggregation in rabbit platelet rich plasma at 0.1 mM; format: functional, Oryctolagus cuniculus
Platelet [5] = assay: Ratio of compound activity to 3-n-butylphthalide activity for inhibition of ADP-induced platelet aggregation in rabbit platelet rich plasma at 0.1 mM; format: functional, Oryctolagus cuniculus
[6] = Aqueous solubility of the compound in normal saline after 5 hrs by UV-spectrophotometric analysis; conditions: normal saline (aqueous solubility, as described)

Row | Compound | inhibition at 100 µM [1] [%] | Activity [2] [µmol/L] | inhibition at 100 µM [3] [%] | Ratio (Platelet [4]) | Ratio (Platelet [5]) | solubility at 5 h [6] [µM]
1 | CCCCC1OC(=O)c2cc(N)ccc21 (configuration not stated) | 18.4 | – | – | – | – | –
2 | CCCCC1OC(=O)c2cc(NC(=O)CO[N+](=O)[O-])ccc21 (configuration not stated) | 22.2 | 3.67 | – | – | – | –
3 | CCCCC1OC(=O)c2cc(NC(=O)CCO[N+](=O)[O-])ccc21 (configuration not stated) | 30.4 | 12.88 | 23.1 | 2 | 2 | 1180 (≈ 380 µg/mL)
4 | CCCCC1OC(=O)c2cc(NC(=O)CCCO[N+](=O)[O-])ccc21 (configuration not stated) | 28.6 | 7.1 | – | – | – | –
5 | CCCCC1OC(=O)c2cc(NC(=O)c3ccccc3OCCO[N+](=O)[O-])ccc21 (configuration not stated) | 15.2 | 1.82 | – | – | – | –
6 | CCCCC1OC(=O)c2cc(NC(=O)c3ccc(OCCO[N+](=O)[O-])cc3)ccc21 (configuration not stated) | 20 | 2.21 | – | – | – | –
7 | CCCCC1OC(=O)c2cc(NC(=O)c3cccc(OCCO[N+](=O)[O-])c3)ccc21 (configuration not stated) | 26.6 | 6.82 | – | – | – | –
8 | CCCCC1OC(=O)c2cc(NC(=O)c3ccccc3OCCCO[N+](=O)[O-])ccc21 (configuration not stated) | 16.7 | 2.18 | – | – | – | 580 (≈ 248 µg/mL)
9 | CCCCC1OC(=O)c2cc(NC(=O)c3ccc(OCCCO[N+](=O)[O-])cc3)ccc21 (configuration not stated) | 22.8 | 3.88 | – | – | – | 750 (≈ 321 µg/mL)
10 | CCCCC1OC(=O)c2cc(NC(=O)c3cccc(OCCCO[N+](=O)[O-])c3)ccc21 (configuration not stated) | 28.8 | 7.27 | – | – | – | 1060 (≈ 454 µg/mL)
11 | CCCCC1OC(=O)c2cc(NC(=O)c3ccccc3OCCCCO[N+](=O)[O-])ccc21 (configuration not stated) | 13.6 | – | – | – | – | –
12 | CCCCC1OC(=O)c2cc(NC(=O)c3ccc(OCCCCO[N+](=O)[O-])cc3)ccc21 (configuration not stated) | 18.2 | – | – | – | – | –
13 | CCCCC1OC(=O)c2cc(NC(=O)c3cccc(OCCCCO[N+](=O)[O-])c3)ccc21 (configuration not stated) | 21.6 | – | – | – | – | –
14 | CCCCC1OC(=O)c2ccccc21 (racemic) [RAC-3-N-BUTYLPHTHALIDE] | 15.7 | – | – | – | – | 540 (≈ 103 µg/mL)
15 | Clc1ccccc1CN1CCc2sccc2C1 [TICLOPIDINE] | 26.4 | – | – | – | – | –
